Measurements taken from ChEMBL document CHEMBL4145642, “Natural Inhibitors of the RhoA-p115 Complex from the Bark of Meiogyne baillonii” (J Nat Prod, 2018).

Tests used:
[1] = molecular target: T1, Rho guanine nucleotide exchange factor 1 (Homo sapiens) (UniProt Q92888); assay: (§1) Inhibition of p115 DHPH22 domain (395 to 766 residues) (unknown origin) interaction with GDP-loaded His-tagged RhoA F25N mutant (1 to 180 residues) assessed as reduction in BODIPY-GTP-GDP exchange at 200 uM pretreated for 30 mins followed by RhoA addition by fluorescence based spectrophotometric method relative to control
T1 sequence (whole entry): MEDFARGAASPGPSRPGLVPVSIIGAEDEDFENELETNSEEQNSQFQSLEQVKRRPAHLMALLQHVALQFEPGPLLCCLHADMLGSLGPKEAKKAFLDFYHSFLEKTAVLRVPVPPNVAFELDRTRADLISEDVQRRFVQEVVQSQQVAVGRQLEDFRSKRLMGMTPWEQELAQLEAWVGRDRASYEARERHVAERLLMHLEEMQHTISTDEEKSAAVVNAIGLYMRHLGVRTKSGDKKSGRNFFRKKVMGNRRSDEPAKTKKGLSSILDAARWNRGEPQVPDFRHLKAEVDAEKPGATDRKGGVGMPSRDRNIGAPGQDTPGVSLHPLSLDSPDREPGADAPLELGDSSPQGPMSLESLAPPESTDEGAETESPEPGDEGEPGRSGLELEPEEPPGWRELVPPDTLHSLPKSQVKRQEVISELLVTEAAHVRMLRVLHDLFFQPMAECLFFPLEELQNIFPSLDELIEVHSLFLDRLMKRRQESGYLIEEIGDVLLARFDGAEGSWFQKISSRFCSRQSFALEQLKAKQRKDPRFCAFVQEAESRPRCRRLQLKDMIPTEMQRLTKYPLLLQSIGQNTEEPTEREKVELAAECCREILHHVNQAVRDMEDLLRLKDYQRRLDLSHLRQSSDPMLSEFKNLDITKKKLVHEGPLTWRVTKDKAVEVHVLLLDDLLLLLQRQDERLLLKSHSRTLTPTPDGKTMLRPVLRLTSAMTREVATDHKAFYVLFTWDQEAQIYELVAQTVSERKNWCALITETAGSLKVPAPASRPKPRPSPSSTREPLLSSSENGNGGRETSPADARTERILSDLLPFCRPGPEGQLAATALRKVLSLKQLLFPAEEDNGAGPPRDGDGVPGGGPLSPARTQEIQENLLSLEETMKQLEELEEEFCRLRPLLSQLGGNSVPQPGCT

[2] = molecular target: Rho guanine nucleotide exchange factor 1 (Homo sapiens, UniProt Q92888, F25N); assay: Inhibition of p115 DHPH22 domain (395 to 766 residues) (unknown origin) interaction with GDP-loaded His-tagged RhoA F25N mutant (1 to 180 residues) assessed as reduction in BODIPY-GTP-GDP exchange pretreated for 30 mins followed by RhoA addition by fluorescence based spectrophotometric method
[3] = molecular target: T2, Neuroepithelial cell-transforming gene 1 protein (Homo sapiens) (UniProt Q7Z628); assay: as §1, with “Net1 (149” for “p115 DHPH22 domain (395”, “501” for “766”
T2 sequence (whole entry): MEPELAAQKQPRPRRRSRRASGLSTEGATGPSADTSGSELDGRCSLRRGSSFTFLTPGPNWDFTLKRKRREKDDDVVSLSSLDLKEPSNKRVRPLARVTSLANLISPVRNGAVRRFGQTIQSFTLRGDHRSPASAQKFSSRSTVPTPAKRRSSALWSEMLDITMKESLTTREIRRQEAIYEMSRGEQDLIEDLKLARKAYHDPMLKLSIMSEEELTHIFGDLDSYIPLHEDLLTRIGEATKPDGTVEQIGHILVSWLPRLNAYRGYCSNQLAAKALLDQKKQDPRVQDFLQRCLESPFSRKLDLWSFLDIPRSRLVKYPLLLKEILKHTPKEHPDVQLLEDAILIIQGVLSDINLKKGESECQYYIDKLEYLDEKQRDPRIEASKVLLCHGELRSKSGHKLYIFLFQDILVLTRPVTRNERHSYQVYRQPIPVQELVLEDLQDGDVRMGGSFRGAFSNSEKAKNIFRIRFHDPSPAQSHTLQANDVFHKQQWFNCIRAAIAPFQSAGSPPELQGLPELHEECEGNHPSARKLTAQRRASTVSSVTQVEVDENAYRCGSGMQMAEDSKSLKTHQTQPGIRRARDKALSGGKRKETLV

[4] = molecular target: Neuroepithelial cell-transforming gene 1 protein (Homo sapiens, UniProt Q7Z628, F25N); assay: Inhibition of Net1 (149 to 501 residues) (unknown origin) interaction with GDP-loaded His-tagged RhoA F25N mutant (1 to 180 residues) assessed as reduction in BODIPY-GTP-GDP exchange pretreated for 30 mins followed by RhoA addition by fluorescence based spectrophotometric method
How it was run: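 Exchange is started with 0.1 μM GDP-loaded His-RhoA F25N (1−180). Fluorescence (ex 480/em 540 nm) is read every minute, and initial rate is taken over the first 15 min. Controls are run with and without GEF.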

inhibition [1] [%] | IC50 [2] [µM] | inhibition [3] [%] | Compound | IC50 [4] [µM]
50.5 | 187 | – | COc1cc(C)c2c(c1C=O)Oc1c(c(C)c(O)c3c1C(O)OC3=O)OC2=O (stereo unspecified) [STICTIC ACID] | –
0 | – | 5 | COc1c(O)cc2c3c(cc4c(O)cccc4c13)NC2=O | –
0 | – | 4 | COc1c(O)cc2c3c(cc4ccccc4c13)NC(=O)C2=O | –
1 | – | 5 | COc1cc(C)c2c(c1)Oc1c(cc(OC)cc1C(=O)O)OC2=O | –
10 | – | – | C=CCC/C=C/C#CC#CCCCCCC[C@H]1C(=O)O[C@H](C)[C@@H]1OC(C)=O | –

Second part, the molecule before the results:

Compound | inhibition [1] [%] | IC50 [2] [µM] | inhibition [3] [%] | IC50 [4] [µM]
CN1CCc2cc3c(c4c2c1cc1ccccc14)OCO3 [DEHYDROROEMERINE] | 21 | – | 83 | 120
C=CCC/C=C/C#CC#CCCCCCCCC(=O)O | 0 | – | – | –
C=CCC/C=C\C#CC#CCCCCCCC1=C[C@@H](C)OC1=O | 0 | – | – | –
C=CCC/C=C\C#CC#CCCCCCC[C@H]1C(=O)O[C@H](C)[C@@H]1OC(C)=O | 0 | – | – | –
C=CCC/C=C/C#CC#CCCCCCCCC[C@H]1C(=O)O[C@H](C)[C@@H]1OC(C)=O | 0 | – | – | –
